We go through 22 compounds from ChEMBL document CHEMBL4715828, “Identification of N-benzyltetrahydroisoquinolines as novel anti-neuroinflammatory agents” (2018).

Calls of active or inactive are those of the source. The rule behind the calls is not given here.

The test system of test [1] is BV-2. In words: Anti-neuroinflammatory activity in mouse BV2 cells assessed as inhibition of LPS-induced TNF-alpha production by measuring TNF-alpha level at 50 uM preincubated for 1 hr followed by LPS stimulation and measured after 24 hrs by ELISA (reference value: 100 +/- 0%). The test is classed as functional. As to conditions: time 25 hrs. The procedure, abridged: (§1)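 BV2 murine microglia in DMEM:F-12 (1:1) with 10% heat-inactivated FBS and penicillin/streptomycin, 5% CO2, seeded at 5 x 10^5 cells/mL in 12-well plates and attached overnight. Compound in DMSO (0.1% v/v final) added 1 h before LPS (E. coli O55:B5, 100 ng/mL) for 24 h. Medium centrifuged, then assayed by ELISA. Values are % of LPS, mean ± SEM, three experiments.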

Test [2] deals with BV-2. In words: Anti-neuroinflammatory activity in mouse BV2 cells assessed as inhibition of LPS-induced TNF-alpha production by measuring TNF-alpha level at 1 uM preincubated for 1 hr followed by LPS stimulation and measured after 24 hrs by ELISA (reference value: 100 +/- 0%). Further details: scale not given: the % may be the effect or the level left. Type of test: functional. To be noted: time 25 hrs. The procedure, abridged: as §1

Test [3] has as its system Microglia. In words: Anti-neuroinflammatory activity in primary mouse microglia cells assessed as reduction in LPS-induced IL-12p35 mRNA expression at 100 uM preincubated for 1 hr followed by LPS treatment for 4 hrs by qPCR analysis. Type of test: functional, cell-based. As to conditions: time 5.0 hrs. The procedure, abridged: (§2)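 Primary microglia come from cortical cells of 1-2-day neonatal mice, grown in DMEM/F12 with 10% FBS and 2 mM glutamine, plus 5 ng/ml GM-CSF from day 3. Cells shaken off at day 13-14, plated at 5 x 10^5 cells/mL and attached overnight. Compound given 1 h before LPS 100 ng/mL for 2 or 4 h, then RNA extracted and qPCR run. Mean ± SEM, three experiments.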
On the technique in general: Quantitative PCR measures a nucleic acid by following its amplification.

Test [4] relates to Microglia. The experiment in a line: Anti-neuroinflammatory activity in primary mouse microglia cells assessed as reduction in LPS-induced IL-1beta mRNA expression at 100 uM preincubated for 1 hr followed by LPS treatment for 4 hrs by qPCR analysis. The test is classed as functional, cell-based. To be noted: time 5.0 hrs. The procedure, abridged: as §2
Test [5] concerns BV-2. In words: Anti-neuroinflammatory activity in mouse BV2 cells assessed as inhibition of LPS-induced IL-6 production preincubated for 1 hr followed by LPS treatment and measured after 24 hrs by ELISA. Type of test: functional, cell-based. To be noted: dose 25-50 µM, time 25.0 hrs. The procedure, abridged:
as §1

The subject of test [6] is Microglia. The experiment in a line: Anti-neuroinflammatory activity in primary mouse microglia cells assessed as reduction in LPS-induced IL6 mRNA expression at 100 uM preincubated for 1 hr followed by LPS treatment for 2 hrs by qPCR analysis. Type of test: functional, cell-based. To be noted: time 3.0 hrs. The procedure, abridged:
as §2

In test [7] the test system is BV-2. The experiment in a line: Anti-neuroinflammatory activity in mouse BV2 cells assessed as inhibition of LPS-induced TNF-alpha production preincubated for 1 hr followed by LPS treatment and measured after 24 hrs by ELISA. Type of test: functional, cell-based. To be noted: dose 12-50 µM, time 25.0 hrs. A digest of the protocol:
as §1

The subject of test [8] is Microglia. The experiment in a line: Anti-neuroinflammatory activity in primary mouse microglia cells assessed as reduction in LPS-induced IL-12p40 mRNA expression at 100 uM preincubated for 1 hr followed by LPS treatment for 2 hrs by qPCR analysis. Type of test: functional, cell-based. As to conditions: time 3.0 hrs. A digest of the protocol:
as §2

In test [9] the test system is Microglia. The experiment in a line: Anti-neuroinflammatory activity in primary mouse microglia cells assessed as reduction in LPS-induced IL-12p40 mRNA expression at 100 uM preincubated for 1 hr followed by LPS treatment for 4 hrs by qPCR analysis. Type of test: functional, cell-based. As to conditions: time 5.0 hrs. The procedure, abridged:
as §2

Test [10] relates to Microglia. In words: Anti-neuroinflammatory activity in primary mouse microglia cells assessed as reduction in LPS-induced TNF mRNA expression at 100 uM preincubated for 1 hr followed by LPS treatment for 4 hrs by qPCR analysis. The test is classed as functional, cell-based. As to conditions: time 5.0 hrs. The procedure, abridged:
as §2

The subject of test [11] is Microglia. The experiment in a line: Anti-neuroinflammatory activity in primary mouse microglia cells assessed as reduction in LPS-induced IL-1beta mRNA expression at 100 uM preincubated for 1 hr followed by LPS treatment for 2 hrs by qPCR analysis. The test is classed as functional, cell-based. As to conditions: time 3.0 hrs. The procedure, abridged: as §2
The test system of test [12] is Microglia. In words: Anti-neuroinflammatory activity in primary mouse microglia cells assessed as reduction in LPS-induced IL-23p19 mRNA expression at 100 uM preincubated for 1 hr followed by LPS treatment for 4 hrs by qPCR analysis. The test is classed as functional, cell-based. As to conditions: time 5.0 hrs. The procedure, abridged:
as §2

Test [13] deals with Microglia. The experiment in a line: Anti-neuroinflammatory activity in primary mouse microglia cells assessed as reduction in LPS-induced GM-CSF mRNA expression at 100 uM preincubated for 1 hr followed by LPS treatment for 2 hrs by qPCR analysis. The test is classed as functional, cell-based. To be noted: time 3.0 hrs. A digest of the protocol:
as §2

Test [14] relates to Microglia. The experiment in a line: Anti-neuroinflammatory activity in primary mouse microglia cells assessed as reduction in LPS-induced TNF mRNA expression at 100 uM preincubated for 1 hr followed by LPS treatment for 2 hrs by qPCR analysis. Type of test: functional, cell-based. As to conditions: time 3.0 hrs. A digest of the protocol:
as §2

The subject of test [15] is Microglia. The experiment in a line: Anti-neuroinflammatory activity in primary mouse microglia cells assessed as reduction in LPS-induced GM-CSF mRNA expression at 100 uM preincubated for 1 hr followed by LPS treatment for 4 hrs by qPCR analysis. As to conditions: time 5.0 hrs. Type of test: functional, cell-based. The procedure, abridged:
as §2

Test [16] has as its system Microglia. In words: Anti-neuroinflammatory activity in primary mouse microglia cells assessed as reduction in LPS-induced IL-12p35 mRNA expression at 100 uM preincubated for 1 hr followed by LPS treatment for 2 hrs by qPCR analysis. The test is classed as functional, cell-based. To be noted: time 3.0 hrs. The procedure, abridged: as §2
The test system of test [17] is BV-2. The experiment in a line: Anti-neuroinflammatory activity in mouse BV2 cells assessed as inhibition of LPS-induced nitrite production preincubated for 1 hr followed by LPS treatment and measured after 24 hrs by Griess assay. As to conditions: dose 6-50 µM, time 25.0 hrs. Type of test: functional, cell-based. The procedure, abridged:
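BV2 cells seeded at 5 x 10^5 cells/mL in 12-well plates and attached overnight. Compound (0.1% v/v DMSO final) given 1 h before LPS 100 ng/mL for 24 h. Medium centrifuged to remove floating cells, then nitrite read by Griess kit. Mean ± SEM from three experiments.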
A general note: Nitrite, measured by Griess reagent, commonly stands in for NO production.

For test [18], the system named is Microglia. In words: Anti-neuroinflammatory activity in primary mouse microglia cells assessed as reduction in LPS-induced IL-23p19 mRNA expression at 100 uM preincubated for 1 hr followed by LPS treatment for 2 hrs by qPCR analysis. The test is classed as functional, cell-based. To be noted: time 3.0 hrs. A digest of the protocol: as §2
For test [19], the system named is Microglia. In words: Anti-neuroinflammatory activity in primary mouse microglia cells assessed as reduction in LPS-induced IL6 mRNA expression at 100 uM preincubated for 1 hr followed by LPS treatment for 4 hrs by qPCR analysis. To be noted: time 5.0 hrs. The test is classed as functional, cell-based. The procedure, abridged:
as §2

`COc1ccc2c(c1)CN(Cc1c(OC)cccc1OC)CC2`: the “TNF-alpha level (% of LPS control)” value in the test on BV-2 [1] came out at 82%.

In the case of `COc1ccccc1CN1CCc2cc3c(cc2C1)OCO3`, the “TNF-alpha level (% of LPS control)” value in the test on BV-2 [1] was 78%.

As to `COc1ccc2c(c1)CCN(Cc1c(OC)cccc1OC)C2`, the “TNF-alpha level (% of LPS control)” value in the test on BV-2 [1] came out at 64%.

As for `Cc1cccc(C)c1CN1CCc2cc3c(cc2C1)OCO3`, in the test on BV-2 [1], the “TNF-alpha level (% of LPS control)” value is recorded as 101%.

Turning to `COc1cccc(CN2CCc3cc4c(cc3C2)OCO4)c1OC`, the “TNF-alpha level (% of LPS control)” value in the test with BV-2 [1] is given as 61%.

Regarding `FC(F)(F)c1ccc(CN2CCc3cc4c(cc3C2)OCO4)cc1`, the “TNF-alpha level (% of LPS control)” value with BV-2 [1] was determined as 102%.

As to `COc1cccc(OC)c1C(=O)N1CCc2cc3c(cc2C1)OCO3`, the “TNF-alpha level (% of LPS control)” value in the test on BV-2 [1] is given as 73%.

`COc1ccc2cc3[n+](cc2c1OC)CCc1cc2c(cc1-3)OCO2.[Cl-]` [BERBERINE CHLORIDE]: the Activity in the test on BV-2 [2] was 25%.

Regarding `COc1ccc(CC2c3cc4c(cc3CC[N+]2(C)C)OCO4)cc1OC.[I-]` (centres undefined), the “TNF-alpha level (% of LPS control)” value in the test on BV-2 [1] was determined as 97%.

Take `COc1ccc(CC2NCCc3cc4c(cc32)OCO4)cc1OC` (centres undefined): in the test on BV-2 [1], the “TNF-alpha level (% of LPS control)” value is given as 77%.

For the compound `c1ccc(CN2CCc3cc4c(cc3C2)OCO4)cc1`, the “TNF-alpha level (% of LPS control)” value in the test on BV-2 [1] was found to be 90%.

Take `COc1cccc(CN2CCc3cc4c(cc3C2)OCO4)c1`: the “TNF-alpha level (% of LPS control)” value in the test with BV-2 [1] came to 78%.

Consider `COc1cc(CN2CCc3cc4c(cc3C2)OCO4)cc(OC)c1`, for which, in the test with BV-2 [1], the “TNF-alpha level (% of LPS control)” value stood at 89%.

In the case of `Clc1cccc(Cl)c1CN1CCc2cc3c(cc2C1)OCO3`, the “TNF-alpha level (% of LPS control)” value with BV-2 [1] is reported as 107%.

`COc1ccc(CN2CCc3cc4c(cc3C2)OCO4)c(OC)c1`: in the test on BV-2 [1], the “TNF-alpha level (% of LPS control)” value is recorded as 103%.

As to `COc1cccc(OC)c1CN1CCc2ccccc2C1`, in the test on BV-2 [1], the “TNF-alpha level (% of LPS control)” value is listed as 78%.

Regarding `COc1cccc(OC)c1CN1CCc2cc3c(cc2C1)OCO3`, the result with Microglia [3], in the test with Microglia [4], with Microglia [6], in the test with Microglia [11], in the test on Microglia [12] and in the test with Microglia [13] was Active. Further, the outcome with Microglia [15], in the test with Microglia [16], in the test on Microglia [18] and in the test with Microglia [19] was Active. In addition, the “TNF-alpha level (% of LPS control)” value in the test with BV-2 [1] is 39%. Moreover, the Activity entry in the test on BV-2 [5], with BV-2 [7] and with BV-2 [17] was “Dose-dependent effect” in each case. For the same compound, the outcome in the test on Microglia [8], in the test on Microglia [9], in the test with Microglia [10] and in the test on Microglia [14] was inactive.

Turning to `COc1ccc(CC2c3cc4c(cc3CCN2C)OCO4)cc1OC` (centres undefined), the “TNF-alpha level (% of LPS control)” value in the test on BV-2 [1] was found to be 77%.

In the case of `COc1ccc2c(c1OC)CN1CCc3cc4c(cc3C1C2)OCO4` (centres undefined) [TETRAHYDROBERBERINE], the “TNF-alpha level (% of LPS control)” value with BV-2 [1] is 45%.

As to `COc1ccc(CN2CCc3cc4c(cc3C2)OCO4)cc1`, in the test with BV-2 [1], the “TNF-alpha level (% of LPS control)” value is 88%.

In the case of `COc1ccc2c(c1OC)C[N+]1(Cc3ccccc3)CCc3cc4c(cc3C1C2)OCO4.[Br-]` (centres undefined), the “TNF-alpha level (% of LPS control)” value with BV-2 [1] is reported as 22%.

Take `COc1cccc(CN2CCc3ccccc3C2)c1OC`: in the test with BV-2 [1], the “TNF-alpha level (% of LPS control)” value stood at 95%.
